≈ marks a conversion by molar mass, not a printed value.
Columns and labels:
[1] = Metabolic stability in mouse liver microsomes assessed as half life; format: ADME, Microsome
In short: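 Mixture prewarmed 5 min, then started with 1.0 mM NADPH. Quenched with acetonitrile plus internal standard at 0, 5, 10, 15, 20 and 30 min. Parent measured by LC-MS-MS. No-NADPH controls.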

Vero = test: Cytotoxicity against african green monkey Vero cells after 72 hrs; format: cell-based; conditions: Chlorocebus sabaeus
In short: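 Vero cells (CCL-81), 5 × 10^5 log-phase cells per well, exposed to geometric 3-fold dilutions in MEM with 10% FBS, 25 mM HEPES, 0.2% NaHCO3, 2 mM glutamine. DMSO ≤1% v/v final. Tested in duplicate at 37 °C, 5% CO2. Viability read after 72 h by CellTiter 96 aqueous (MTS) absorbance at 490 nm. IC50 from curve fitting.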

[2] = Selectivity index, ratio of IC50 for african green monkey Vero cells to MIC for Mycobacterium tuberculosis H37Rv ATCC 27294; format: functional
In short: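 The ratio takes the Vero (CCL-81) IC50 as numerator. Cells were exposed to geometric 3-fold dilutions (12.8 mM DMSO stocks, final DMSO ≤1% v/v) in MEM with 10% FBS, 25 mM HEPES and 2 mM glutamine, in duplicate. Culture was 72 h at 37 °C, 5% CO2. Viability was read by CellTiter 96 aqueous absorbance at 490 nm, and IC50 came from curve fitting. The denominator is the H37Rv MABA MIC.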

[3] = Metabolic stability in mouse liver microsomes assessed as intrinsic clearance; format: ADME, Microsome
In short: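 Intrinsic clearance scaled up from the in vitro half-life in mouse liver microsomes. Microsomes at 0.5 mg/mL, compound at 1 μM, 1.0 mM NADPH, pH 7.4 phosphate buffer, 37 °C, in triplicate. Parent depletion followed over 30 min by LC-MS-MS.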

[4] = test system: Mycobacterium tuberculosis; test: Antimycobacterial activity against Mycobacterium tuberculosis H37Rv after 16 to 24 hrs by microplate alamar blue assay; format: functional
In short: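 M. tuberculosis H37Rv (ATCC 27294), 1 × 10^5 cfu/mL inoculum, in 7H12 medium with two-fold compound dilutions at 128 to 0.5 μM final (12.8 mM DMSO stocks). Incubated aerobically at 37 °C for 7 days, then Tween 80 plus Alamar blue added for 16-24 h. Fluorescence read at ex 530/em 590 nm. MIC = lowest concentration giving ≥90% reduction versus bacteria-only controls; average of two measurements.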

[5] = Tmax in BALB/c mouse at 50 mg/kg, po; format: ADME, organism-based; set-up: dose 50 mg/kg, route oral; conditions: in vivo
In short: (§1)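 Female BALB/c mice (20-22 g), groups of 12, single oral 50 mg/kg dose formulated in 5% NMP/95% PEG400. Retro-orbital blood sampled at 0, 0.5, 1, 2, 4, 8 and 24 h postdose. Plasma obtained by centrifugation, precipitated with three volumes acetonitrile containing internal standard. Parent quantified by LC-MS-MS. AUC over 0–24 h.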

[6] = Metabolic stability in mouse liver microsomes assessed as hepatic clearance; format: ADME, Microsome
In short: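 Hepatic plasma clearance predicted from microsomal intrinsic clearance with the nonrestricted well-stirred liver model. Assumes protein binding is similar in blood and microsomes. Microsomal depletion run at 1 μM compound, 0.5 mg/mL mouse microsomes, 1.0 mM NADPH, 37 °C, in triplicate, measured by LC-MS-MS.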

[7] = AUC in BALB/c mouse at 50 mg/kg, po; format: ADME, organism-based; set-up: dose 50 mg/kg, route oral; conditions: plasma; in short: as §1
[8] = Cmax in BALB/c mouse at 50 mg/kg, po; format: ADME, organism-based; set-up: dose 50 mg/kg, route oral; conditions: in vivo; in short: as §1

Row | Compound | MIC [4] [µM] | also measured
1 | Cc1nonc1C(=O)NC1CCCc2c1cnn2-c1ccc(C(C)(C)C)cc1 (stereo not given) | 1.7 (≈ 0.645 µg/mL) | half-life [1]: 27 min; IC50 (Vero): > 128 µM; Ratio IC50 [2]: >75.3; CLint scaled [3]: 200 mL/min/kg; Tmax [5]: 30 min; CLhep predicted [6]: 34 mL/min/kg; AUC [7]: 3.6 µM·h; Cmax [8]: 1.5 µM
2 | Cc1nonc1C(=O)Nc1cccc2c1cnn2-c1ccc(C(C)(C)C)cc1 | > 128 | –
3 | Cc1nonc1C(=O)NC1CCCc2c1cnn2-c1ccc(NC(=O)C(C)(C)C)cc1 (stereo not given) | 110 (≈ 46.5 µg/mL) | –
4 | Cc1nonc1C(=O)NC1CCCc2c1cnn2-c1ccc(NC(=O)C(F)(F)F)cc1 (stereo not given) | 128 (≈ 55.4 µg/mL) | –
5 | COC(=O)c1ccc(C(=O)NC2CCCc3c2cnn3-c2ccc(C(C)(C)C)cc2)nc1 (stereo not given) | 7.3 (≈ 3.16 µg/mL) | –
6 | CC(C)(C)c1ccc(-n2ncc3c2CCCC3NC(=O)c2ccno2)cc1 (stereo not given) | 124 (≈ 45.2 µg/mL) | –
7 | Cc1nonc1C(=O)NC1CCCc2c1cnn2-c1ccc(OC(F)(F)F)cc1 (stereo not given) | 1.9 (≈ 0.774 µg/mL) | half-life [1]: 102 min; IC50 (Vero): > 128 µM; Ratio IC50 [2]: >67.4; CLint scaled [3]: 54 mL/min/kg; Tmax [5]: 30 min; CLhep predicted [6]: 23 mL/min/kg; AUC [7]: 53.5 µM·h; Cmax [8]: 9.5 µM
8 | Cc1nc2cc(C(=O)NC3CCCc4c3cnn4-c3ccc(OC(F)(F)F)cc3)ccc2s1 (stereo not given) | > 128 | –
9 | Cc1nonc1C(=O)Nc1ccc(-n2ncc3c2CCCC3NC(=O)c2nonc2C)cc1 (stereo not given) | 44.9 (≈ 20.1 µg/mL) | –
10 | Cc1cc(C)cc(-n2ncc3c2CCCC3NC(=O)c2ccc3nonc3c2)c1 (stereo not given) | > 128 | –
11 | CC(C)(C)c1ccc(-n2ncc3c2CCCC3NC(=O)c2cnccn2)cc1 (stereo not given) | 57.7 (≈ 21.7 µg/mL) | –
12 | Cc1nonc1C(=O)NC1CCCc2c1cnn2-c1ccc(F)cc1 (stereo not given) | 30.7 (≈ 10.5 µg/mL) | –
13 | Cc1nonc1C(=O)NC1CCCc2c1nnn2-c1ccc(C(C)(C)C)cc1 (stereo not given) | 7.7 (≈ 2.93 µg/mL) | –
14 | Cc1nonc1CNC1CCCc2c1cnn2-c1ccc(C(C)(C)C)cc1 (stereo not given) | 38.6 (≈ 14.1 µg/mL) | –
15 | COc1ccc(-n2ncc3c2CCCC3NC(=O)c2nonc2C)cc1 (stereo not given) | > 128 | –
16 | Cc1nonc1C(=O)NC1CCCc2c1cnn2-c1ccc(C(F)(F)F)cc1 (stereo not given) | 1.9 (≈ 0.744 µg/mL) | IC50 (Vero): > 128 µM; Ratio IC50 [2]: >67.4
17 | Cc1cc(C)cc(-n2ncc3c(NC(=O)c4nonc4C)cccc32)c1 | 117 (≈ 40.6 µg/mL) | –
18 | CC(C)(C)c1ccc(-n2ncc3c2CCCC3NC(=O)c2ncccc2O)cc1 (stereo not given) | 26.9 (≈ 10.5 µg/mL) | –

Row | Compound | MIC [4] [µM] | also measured
19 | Cc1cc(C)cc(-n2ncc3c(NC(=O)c4ccc5c(c4)no[n+]5[O-])cccc32)c1 | 0.7 (≈ 0.28 µg/mL) | IC50 (Vero): 16.1 µM; Ratio IC50 [2]: 23
20 | Cc1cc(C)cc(-n2ncc3c2CCCC3NC(=O)c2nonc2C)c1 (stereo not given) | > 128 | –
21 | Cc1nocc1C(=O)NC1CCCc2c1cnn2-c1ccc(OC(F)(F)F)cc1 (stereo not given) | 48.9 (≈ 19.9 µg/mL) | –
22 | CC(C)(C)c1ccc(-n2ncc3c2CCCC3NC(=O)c2ccc3c(c2)no[n+]3[O-])cc1 (stereo not given) | 1 (≈ 0.431 µg/mL) | IC50 (Vero): 29 µM; Ratio IC50 [2]: 29
23 | Cc1nonc1C(=O)NC1CCCc2c1cnn2-c1ccc([N+](=O)[O-])cc1 (stereo not given) | > 128 | –
24 | Cc1nonc1C(=O)NC1CCCc2c1cnn2-c1ccc(Br)cc1 (stereo not given) | 64.6 (≈ 26 µg/mL) | –
25 | Cc1nonc1C(=O)NC1CCCc2c1cnn2-c1ccc(N)cc1 (stereo not given) | > 128 | –
26 | CSCCC(=O)NC1CCCc2c1cnn2-c1ccc(OC(F)(F)F)cc1 (stereo not given) | 88.3 (≈ 35.3 µg/mL) | –
27 | CC(C)(C)c1ccc(-n2ncc3c(NC(=O)c4ccc5c(c4)no[n+]5[O-])cccc32)cc1 | 0.4 (≈ 0.171 µg/mL) | IC50 (Vero): 1.8 µM; Ratio IC50 [2]: 4.5
28 | Cc1nonc1C(=O)NC1CCCc2c1cnn2-c1ccc(C(F)(F)F)cn1 (stereo not given) | > 128 | –
29 | Cc1nonc1C(=O)NC1CCCc2c1cnn2-c1ccccc1C(F)(F)F (stereo not given) | > 128 | –
30 | Cc1cc(C)cc(-n2ncc3c2CCCC3NC(=O)c2ccc3c(c2)no[n+]3[O-])c1 (stereo not given) | 1.9 (≈ 0.767 µg/mL) | –
31 | Cc1nonc1C(=O)NC1CCCc2c1cnn2-c1cccc(C(F)(F)F)c1 (stereo not given) | 15.4 (≈ 6.03 µg/mL) | –
32 | CSCC[C@H](N)C(=O)NC1CCCc2c1cnn2-c1ccc(C(C)(C)C)cc1 (stereo not given in full) | 4.8 (≈ 1.92 µg/mL) | –
33 | CC(C)(C)c1ccc(-n2ncc3c2CCCC3NC(=O)c2ccc3nonc3c2)cc1 (stereo not given) | > 128 | –
34 | Cc1nonc1C(=O)NC1CCCc2c1cnn2-c1ccc(NC(C)C)cc1 (stereo not given) | > 128 | –
35 | CO[C@H]1/C=C/O[C@@]2(C)Oc3c(C)c(O)c4c(O)c(c(/C=N/N5CCN(C)CC5)c(O)c4c3C2=O)NC(=O)/C(C)=C\C=C\[C@H](C)[C@H](O)[C@@H](C)[C@@H](O)[C@@H](C)[C@H](OC(C)=O)[C@@H]1C [RIFAMPIN] | 0.06 (≈ 0.0494 µg/mL) | Ratio IC50 [2]: 2033

Source: ChEMBL document CHEMBL1156793, “Identification, synthesis, and pharmacological evaluation of tetrahydroindazole based ligands as novel antituberculosis agents” (J Med Chem, 2010)
